ChEMBL document CHEMBL1132153, “Antitumor agents. 196. Substituted 2-thienyl-1,8-naphthyridin-4-ones: their synthesis, cytotoxicity, and inhibition of tubulin polymerization” (J Med Chem, 1999)

How the values were obtained:
SK-MEL-2 [1] = assay: In vitro cytotoxicity against SKMEL-2 human melanoma cancer cells; type: functional; settings: read-out: ED50 (the source's name)
Summary of the method: (§1)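 Panel of human tumor lines: KB nasopharyngeal epidermoid, A-549 lung, HCT-8 ileocecal, CAKI-1 renal, MCF-7 breast, SKMEL-2 melanoma. Growth measured by SRB assay and compared with untreated cells.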

HCT-8 = assay: In vitro cytotoxicity against HCT-8 human ileocecal cancer cells; type: functional; settings: read-out: ED50 (the source's name); summary of the method: as §1
KB [2] = assay: In vitro cytotoxicity against KB human epidermoid carcinoma of the nasopharynx; type: functional; settings: read-out: ED50 (the source's name); summary of the method: as §1
Tubulin [3] = target: T1, Tubulin (Bos taurus, UniProt Q6B856+Q862L2+Q862F3); assay: Inhibition of tubulin polymerization (ITP); type: functional
Summary of the method: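 Polymerization of electrophoretically homogeneous bovine brain tubulin at 12 µM, run with a range of inhibitor concentrations. IC50 is the concentration inhibiting polymerization by 50%, reported ± SD.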

MCF7 = assay: In vitro cytotoxicity against MCF-7 human breast cancer cells; type: functional; settings: read-out: ED50 (the source's name); summary of the method: as §1
CAKI-1 = assay: In vitro cytotoxicity against CAKI-1 human renal cancer cells; type: functional; settings: read-out: ED50 (the source's name); summary of the method: as §1
A549 = assay: In vitro cytotoxicity against A-549 human lung cancer cells; type: functional; settings: read-out: ED50 (the source's name); summary of the method: as §1
OVCAR-3 = assay: In vitro growth inhibition of OVCAR-3 ovarian cancer cell line.; type: functional; settings: Homo sapiens
MDA-N = assay: In vitro growth inhibition of MDA-N breast cancer cell line.; type: functional; settings: Homo sapiens
Tubulin [4] = target: T1, Tubulin; assay: Concentration inhibiting tubulin polymerization (ITP); type: functional
MDA-MB-435 = assay: In vitro growth inhibition of MDA-MB-435 breast cancer cell line.; type: functional; settings: Homo sapiens
HL-60 [5] = assay: In vitro growth inhibition of HL-60 (TB) leukemia cell line.; type: functional; settings: Homo sapiens
Summary of the method: (§2)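 Human leukemia HL-60(TB) cells exposed to compound in vitro. The read-out is log GI50 in molar units, defined as the log concentration that reduced cell growth to 50% of the level in untreated controls.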

SW-620 = assay: In vitro growth inhibition of SW-620 colon cancer cell line.; type: functional; settings: Homo sapiens
RXF 393 = assay: In vitro growth inhibition of RXF-393 renal cancer cell line.; type: functional; settings: Homo sapiens
SK-MEL-5 = assay: In vitro growth inhibition of SK-MEL-5 melanoma cell line.; type: functional; settings: Homo sapiens
Tubulin (Bos taurus) [6] = target: T2, Tubulin (Bos taurus) (UniProt Q6B856+Q862L2+Q862F3); assay: Concentration inhibiting [3H]colchicine binding to tubulin, at a concentration of 5 uM; type: protein assay
Summary of the method: (§3)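 Inhibition of [³H]colchicine binding to electrophoretically homogeneous bovine brain tubulin (1 µM). [³H]colchicine and inhibitor each at 5 µM. Result given as % inhibition.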

NCI-H23 = assay: In vitro growth inhibition of NCI-H23 non small cell lung cancer cell line.; type: functional; settings: Homo sapiens
U-251 = assay: In vitro growth inhibition of U251 CNS cancer cell line.; type: functional; settings: Homo sapiens
PC-3 = assay: In vitro growth inhibition of PC-3 prostate cancer cell line.; type: functional; settings: Homo sapiens
KB [7] = assay: In vitro cytotoxicity against KB-Vin cancer cell line.; type: functional; settings: Homo sapiens, read-out: ED50 (the source's name)
SK-MEL-2 [8] = assay: In vitro cytotoxicity against SKMEL-2 human melanoma cancer; type: functional; settings: read-out: ED50 (the source's name); summary of the method: as §1
Tubulin (Bos taurus) [9] = target: T2, Tubulin (Bos taurus); assay: Concentration inhibiting [3H]-colchicine binding to tubulin; type: protein assay; settings: concentration not given here; summary of the method: as §3
KB [10] = assay: In vitro cytotoxicity against KB-Vin cancer cell line; type: functional; settings: Homo sapiens, read-out: ED50 (the source's name)
HL-60 [11] = assay: In vitro growth inhibition of HL-60 (TB) leukemia cell line; type: functional; settings: Homo sapiens; summary of the method: as §2

Structure (SMILES)	EC50 (HCT-8) [µM]	EC50 (KB [2]) [µM]	IC50 (Tubulin [3]) [µM]	EC50 (MCF7) [µM]	EC50 (CAKI-1) [µM]	EC50 (A549) [µM]	GI50 (OVCAR-3) [µM]	GI50 (MDA-N) [µM]	GI50 (MDA-MB-435) [µM]	GI50 (HL-60 [5]) [µM]	GI50 (SW-620) [µM]	GI50 (RXF 393) [µM]	GI50 (SK-MEL-5) [µM]	GI50 (NCI-H23) [µM]	GI50 (U-251) [µM]	GI50 (PC-3) [µM]	further results
Cc1ccc2c(O)cc(-c3ccco3)nc2n1	> 10	> 10	14	> 20	> 10	> 10	–	–	–	–	–	–	–	–	–	–	EC50 (SK-MEL-2 [1]): > 10 µM
Cc1ccc2c(O)cc(-c3csc4ccccc34)nc2n1	–	–	–	–	–	–	< 0.01	< 0.01	< 0.01	< 0.01	< 0.01	< 0.01	< 0.01	0.0219	–	–	IC50 (Tubulin [4]): 0.37 µM; inhibition (Tubulin (Bos taurus) [6]): 65%
Cc1ccc2c(O)cc(-c3cc4ccccc4s3)nc2n1	–	–	> 40	–	–	–	> 100	> 100	> 100	> 100	> 100	51.3	> 100	> 100	> 100	> 100	–
Cc1cnc2nc(-c3ccc(C)s3)cc(O)c2c1	0.9	1.1	2.7	1.1	1.25	1.3	–	–	–	–	–	–	–	–	–	–	EC50 (KB [7]): 1.1 µM; EC50 (SK-MEL-2 [8]): > 2.5 µM
Cc1ccc2c(O)cc(-c3sc(-c4ccccc4)cc3C)nc2n1	–	–	14	–	–	–	21.4	3.89	3.55	5.5	10	36.3	3.39	6.03	–	–	–
Cc1cnc2nc(-c3sccc3C)cc(O)c2c1	1	1.3	3.8	1.1	> 5	2.5	3.8	0.676	0.324	–	4.17	4.47	2.04	–	9.12	5.37	EC50 (KB [7]): 1.9 µM
Cc1ccc2c(O)cc(-c3ccc(C)s3)nc2n1	–	–	1.7	–	–	–	0.257	0.0229	0.0234	0.0776	0.0479	0.195	0.204	0.138	0.324	0.204	–
Cc1ccc2c(O)cc(-c3sccc3C)nc2n1	–	–	2.8	–	–	–	0.661	0.0776	0.107	0.174	0.145	0.631	0.178	0.145	0.468	0.245	–
Cc1ccc2c(O)cc(-c3sc4ccccc4c3C)nc2n1	–	–	13	–	–	–	19.5	17	4.79	18.6	20	17	14.8	19.5	38.9	33.1	–
Cc1cc(C)c2c(O)cc(-c3csc4ccccc34)nc2n1	–	0.12	–	0.5	> 0.5	0.3	–	–	–	–	–	–	–	–	–	–	inhibition (Tubulin (Bos taurus) [9]): 26%; IC50 (Tubulin [4]): 0.78 µM
Cc1ccc2c(O)cc(-c3cccnc3)nc2n1	2.1	3	7.7	1.2	5	4.6	–	–	–	–	–	–	–	–	–	–	EC50 (SK-MEL-2 [8]): > 10 µM; EC50 (KB [10]): 2.5 µM
Cc1ccc2c(O)cc(-c3cc(C)sc3C)nc2n1	–	–	4.8	–	–	–	2.82	0.631	0.372	1.55	1.41	1.91	0.661	1.23	3.47	2.24	–
Cc1ccc2c(O)cc(-c3ccc(Br)s3)nc2n1	> 0.8	0.8	–	> 0.8	–	> 3.1	–	–	–	–	–	–	–	–	–	–	EC50 (SK-MEL-2 [1]): > 10 µM; EC50 (KB [7]): 0.5 µM; IC50 (Tubulin [4]): 1.5 µM; inhibition (Tubulin (Bos taurus) [6]): 19%
Cc1ccc2c(O)cc(-c3cccs3)nc2n1	–	6.3	6	> 1.6	–	> 6.3	30.9	1.86	2	2.69	2.95	11.2	6.03	4.37	17	9.33	EC50 (KB [10]): 9.5 µM
Cc1ccc2c(O)cc(-c3ccsc3)nc2n1	> 3.1	6.3	7	> 3.1	–	> 6.3	5.13	0.363	0.49	–	1	3.24	2.57	1.86	3.89	3.09	GI50 (HL-60 [11]): 2.19 µM
Cc1ccnc2nc(-c3csc4ccccc34)cc(O)c12	–	0.04	–	0.25	> 0.25	0.2	–	–	–	–	–	–	–	–	–	–	inhibition (Tubulin (Bos taurus) [9]): 22%; IC50 (Tubulin [4]): 1.2 µM
Cc1ccc2c(O)cc(-c3ccc(Cl)s3)nc2n1	–	–	1.7	–	–	–	2.04	0.186	0.38	0.204	–	2.04	0.38	1	1.2	1.58	–
Cc1cnc2nc(-c3csc4ccccc34)cc(O)c2c1	0.057	0.027	–	0.125	0.134	0.056	–	–	–	–	–	–	–	–	–	–	EC50 (SK-MEL-2 [1]): 0.135 µM; inhibition (Tubulin (Bos taurus) [9]): 26%; IC50 (Tubulin [4]): 0.91 µM
